Measured values taken from ChEMBL document CHEMBL5058577, “EUbOPEN Chemogenomics Library 2 (Multiplex)” (2022).

Test system: HEK-293T
Experiment: Multiplex assay against HEK293T
Assay type: toxicity, cell-based
Details: human
Outline: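 Live cells carried four stains from seeding: Hoechst33342, BioTracker Green Microtubule Cytoskeleton Dye, MitoTracker Red and Annexin V Alexa Fluor 680. They were imaged on a CQ1 microscope at 37°C and 5% CO2 after compound addition. Using CellPathfinder machine-learning gating, cells were split into Hoechst high-intensity objects or normal cells, normal cells into healthy, pyknosed or fragmented nuclei, and pyknosed cells into mitotic or apoptotic; tubulin, mitochondrial-mass and membrane-permeability phenotypes are per cents of healthy-nucleus cells.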

[1] = 12 h, 1 µM, compound concentration 1 uM, replicate 1
[2] = 12 h, 1 µM, compound concentration 1 uM, replicate 2
[3] = 12 h, 10 µM, compound concentration 10 uM, replicate 1
[4] = 12 h, 10 µM, compound concentration 10 uM, replicate 2
[5] = 24 h, 1 µM, compound concentration 1 uM, replicate 1
[6] = 24 h, 1 µM, compound concentration 1 uM, replicate 2
[7] = 24 h, 10 µM, compound concentration 10 uM, replicate 1
[8] = 24 h, 10 µM, compound concentration 10 uM, replicate 2
[9] = 48 h, 1 µM, compound concentration 1 uM, replicate 1
[10] = 48 h, 1 µM, compound concentration 1 uM, replicate 2
[11] = 48 h, 10 µM, compound concentration 10 uM, replicate 1
[12] = 48 h, 10 µM, compound concentration 10 uM, replicate 2

## COc1ccc2c(c1)C(C(=O)N(Cc1ccc(N(C)C)cc1)c1ccc(C(C)C)cc1)CCC2.Cl (configuration not stated)
[1]
  Population Apoptotic (%): 30%
  Population Fragmented Nuclei (%): 6%
  Population Healthy Nuclei (%): 80%
  Population Hoechst High Intensity Objects (%): 7%
  Population Membrane Permeable-Phenotype (%): 0%
  Population Mitochondria Different-Phenotype (%): 39%
  Population Mitotic Cells (%): 70%
  Population Normal (%): 92%
  Population Pyknosed Nuclei (%): 13%
  Population Tubulin-Different-Phenotype (%): 27%
  Total Cell Count: 413
[2]
  Population Apoptotic (%): 43%
  Population Fragmented Nuclei (%): 5%
  Population Healthy Nuclei (%): 79%
  Population Hoechst High Intensity Objects (%): 4%
  Population Mitochondria Different-Phenotype (%): 61%
  Population Mitotic Cells (%): 56%
  Population Normal (%): 95%
  Population Pyknosed Nuclei (%): 14%
  Population Tubulin-Different-Phenotype (%): 23%
  Total Cell Count: 330
[3]
  Population Apoptotic (%): 60%
  Population Fragmented Nuclei (%): 9%
  Population Healthy Nuclei (%): 78%
  Population Hoechst High Intensity Objects (%): 10%
  Population Membrane Permeable-Phenotype (%): 0%
  Population Mitochondria Different-Phenotype (%): 60%
  Population Mitotic Cells (%): 39%
  Population Normal (%): 89%
  Population Pyknosed Nuclei (%): 11%
  Population Tubulin-Different-Phenotype (%): 64%
  Total Cell Count: 383
[4]
  Population Apoptotic (%): 63%
  Population Fragmented Nuclei (%): 4%
  Population Healthy Nuclei (%): 77%
  Population Hoechst High Intensity Objects (%): 6%
  Population Mitochondria Different-Phenotype (%): 75%
  Population Mitotic Cells (%): 36%
  Population Normal (%): 93%
  Population Pyknosed Nuclei (%): 17%
  Population Tubulin-Different-Phenotype (%): 57%
  Total Cell Count: 361
[5]
  Population Apoptotic (%): 31%
  Population Fragmented Nuclei (%): 9%
  Population Healthy Nuclei (%): 81%
  Population Hoechst High Intensity Objects (%): 3%
  Population Membrane Permeable-Phenotype (%): 0%
  Population Mitochondria Different-Phenotype (%): 20%
  Population Mitotic Cells (%): 68%
  Population Normal (%): 96%
  Population Pyknosed Nuclei (%): 8%
  Population Tubulin-Different-Phenotype (%): 13%
  Total Cell Count: 567
[6]
  Population Apoptotic (%): 60%
  Population Fragmented Nuclei (%): 7%
  Population Healthy Nuclei (%): 79%
  Population Hoechst High Intensity Objects (%): 6%
  Population Mitochondria Different-Phenotype (%): 33%
  Population Mitotic Cells (%): 40%
  Population Normal (%): 93%
  Population Pyknosed Nuclei (%): 13%
  Population Tubulin-Different-Phenotype (%): 11%
  Total Cell Count: 399
[7]
  Population Apoptotic (%): 35%
  Population Fragmented Nuclei (%): 9%
  Population Healthy Nuclei (%): 73%
  Population Hoechst High Intensity Objects (%): 10%
  Population Membrane Permeable-Phenotype (%): 1%
  Population Mitochondria Different-Phenotype (%): 51%
  Population Mitotic Cells (%): 64%
  Population Normal (%): 89%
  Population Pyknosed Nuclei (%): 17%
  Population Tubulin-Different-Phenotype (%): 70%
  Total Cell Count: 409
[8]
  Population Apoptotic (%): 45%
  Population Fragmented Nuclei (%): 7%
  Population Healthy Nuclei (%): 76%
  Population Hoechst High Intensity Objects (%): 6%
  Population Membrane Permeable-Phenotype (%): 0%
  Population Mitochondria Different-Phenotype (%): 60%
  Population Mitotic Cells (%): 55%
  Population Normal (%): 93%
  Population Pyknosed Nuclei (%): 16%
  Population Tubulin-Different-Phenotype (%): 60%
  Total Cell Count: 389
[9]
  Population Apoptotic (%): 20%
  Population Fragmented Nuclei (%): 12%
  Population Healthy Nuclei (%): 80%
  Population Hoechst High Intensity Objects (%): 1%
  Population Membrane Permeable-Phenotype (%): 1%
  Population Mitochondria Different-Phenotype (%): 10%
  Population Mitotic Cells (%): 79%
  Population Normal (%): 98%
  Population Pyknosed Nuclei (%): 6%
  Population Tubulin-Different-Phenotype (%): 10%
  Total Cell Count: 968
[10]
  Population Apoptotic (%): 46%
  Population Healthy Nuclei (%): 81%
  Population Hoechst High Intensity Objects (%): 4%
  Population Membrane Permeable-Phenotype (%): 0%
  Population Mitochondria Different-Phenotype (%): 17%
  Population Mitotic Cells (%): 53%
  Population Normal (%): 95%
  Population Tubulin-Different-Phenotype (%): 15%
  Total Cell Count: 631
[11]
  Population Apoptotic (%): 59%
  Population Fragmented Nuclei (%): 15%
  Population Healthy Nuclei (%): 75%
  Population Hoechst High Intensity Objects (%): 9%
  Population Membrane Permeable-Phenotype (%): 6%
  Population Mitochondria Different-Phenotype (%): 25%
  Population Mitotic Cells (%): 40%
  Population Normal (%): 90%
  Population Pyknosed Nuclei (%): 9%
  Population Tubulin-Different-Phenotype (%): 53%
  Total Cell Count: 558
[12]
  Population Apoptotic (%): 36%
  Population Fragmented Nuclei (%): 11%
  Population Healthy Nuclei (%): 79%
  Population Hoechst High Intensity Objects (%): 3%
  Population Membrane Permeable-Phenotype (%): 2%
  Population Mitochondria Different-Phenotype (%): 24%
  Population Mitotic Cells (%): 63%
  Population Normal (%): 96%
  Population Pyknosed Nuclei (%): 8%
  Population Tubulin-Different-Phenotype (%): 50%
  Total Cell Count: 482
